NOD2-RIPK2 inh = NOD2-RIPK2 binding disruptors in cells, primary screen, fluorescence, CHO cells, BLA complementation | 360,000 tested, 0.38% active | inhibition, % at 4.98 µM | CCF4 ratio | Receptor-interacting serine/threonine-protein kinase 2 (Homo sapiens), O43353 | AID 624267, 2012; in the data active = inhibition above about 21%;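 also: 0% = vehicle only and 100% = reference blocker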
Target sequence (O43353 whole entry, looked up): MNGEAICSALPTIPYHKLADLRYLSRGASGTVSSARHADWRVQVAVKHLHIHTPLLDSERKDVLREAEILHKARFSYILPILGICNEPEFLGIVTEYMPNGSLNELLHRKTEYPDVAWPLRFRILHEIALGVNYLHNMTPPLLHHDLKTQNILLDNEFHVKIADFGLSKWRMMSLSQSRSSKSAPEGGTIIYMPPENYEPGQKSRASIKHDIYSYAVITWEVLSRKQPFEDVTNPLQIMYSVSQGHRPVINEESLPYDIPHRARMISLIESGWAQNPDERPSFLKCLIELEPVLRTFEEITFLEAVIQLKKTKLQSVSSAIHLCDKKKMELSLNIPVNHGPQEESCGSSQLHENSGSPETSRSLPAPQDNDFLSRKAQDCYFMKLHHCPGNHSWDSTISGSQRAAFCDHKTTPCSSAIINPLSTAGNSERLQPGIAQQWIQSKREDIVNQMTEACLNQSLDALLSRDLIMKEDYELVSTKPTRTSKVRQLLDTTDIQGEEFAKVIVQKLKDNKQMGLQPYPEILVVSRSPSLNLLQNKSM
TLR9-MyD88 inh = inhibitors of TLR9-MyD88 association in cells, primary screen, cell-based, CHO, BLA complementation, fluorescence; Toll-like receptor 9 (Homo sapiens) + Myeloid differentiation primary response protein …; CCF4 FRET ratio; inhibition, % at 4.98 µM; 340,000 tested, 0.21% active;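 active = inhibition above the mean over all tested compounds plus 3 SD, cut at about 21% in these data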;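 also: 0% = DMSO only wells and 100% = clavulanate BLA inhibitor control wells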
MC4R barr agon = MC4R agonists recruiting beta-arrestin, primary screen, cell-based, luminescence, agonist arm of biased-ligand search. Melanocortin receptor 4 (Homo sapiens), P32245. U2OS MC4R beta-arrestin complementation; percent of melanotan II response, DMSO zero. activation, % at 8.9 µM. 360,000 tested, 0.98% active. AID 540308, 2011;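 active = activation above a per-plate cutoff, the mean activation of sample wells on that plate plus 3 SD, cut at about 8% in these data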
TLR4-MyD88 BLA = inhibitors of TLR4-MyD88 association in cells, primary screen, cell-based, HeLa CL3-4, BLA complementation, FRET ratio | inhibition, % at 8.4 µM | AID 861, 2007 | 200,000 tested, 0.18% active | HeLa CL3-4 TLR4/MyD88 BLA complementation | Toll-like receptor 4 (Homo sapiens) + Myeloid differentiation primary response protein …; in the data active = inhibition above about 25%;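 also: 0% = vehicle and 100% = reference inhibitor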
MC4R antagonist = MC4R antagonists of cAMP signaling, primary screen, cell-based, TR-FRET, antagonist arm of biased-ligand search. Melanocortin receptor 4 (Homo sapiens), P32245. MC4R-expressing cells, MTII-stimulated cAMP, LANCE TR-FRET. inhibition, % at 6.5 µM. 360,000 tested, 0.48% active;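 active = inhibition above its plate's cutoff, the mean of tested wells on that plate plus 3 SD, cut at about 29% in these data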;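 also: 0% = Melanotan II alone and 100% = Melanotan II plus saturating MCL0020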
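Material: human MC4R-expressing U2OS cells. Probe or stimulus: Melanotan II challenge. Dosing: 6.5 µM single dose. Times: 30-min compound, 1-h challenge, 1-h detection, room temperature. Technique: TR-FRET with Eu-cAMP and labeled anti-cAMP, 671 nm. Replication: singlicate.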
MC4R barr ag = MC4R beta-arrestin agonists, retest, confirmation, cell-based, luminescence, U2OS; AID 602192, 2012; U2OS MC4R beta-arrestin recruitment; scaled DMSO 0%, Melanotan II 100%; 2,400 tested, 31% active; shares compounds with MC4R barr agon; activation, % at 8.9 µM;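 active = mean activation across replicates above the hit cutoff set in the earlier primary screen, cut at about 8% in these data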
MOR DOR agonist = agonists of MOR-DOR heterodimerization, counter-screen for MC4R biased agonist project, cell-based, luminescence | shares compounds with MC4R barr agon | U2OS PathHunter beta-arrestin, beta-gal luminescence; percent of deltorphin B response, DMSO zero | activation, % at 9.2 µM | 2,400 tested, 5.8% active | AID 602194, 2012;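 active = mean activation across replicates exceeds the hit threshold derived in the earlier primary screen, cut at about 18% in these data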;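 also: 100% = deltorphin B at 0.9 µM final and 0% = DMSO alone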
* = called active by the depositor. Compounds with a hit are over-represented: about 1.8% of the library has one in this group of screens.

What do the screens show for `O=C(/C=C/c1ccc(Br)cc1)N1CCN(c2cccc(C(F)(F)F)c2)CC1`?
NOD2-RIPK2 inh: 5; TLR9-MyD88 inh: -14; MC4R barr agon: 14*; TLR4-MyD88 BLA: -4; MC4R antagonist: 11; MC4R barr ag: -3; MOR DOR agonist: 5

What do the screens show for `COc1ccc(C(CCN2CCOCC2)c2c(O)cc(OC)cc2OC)cc1` (centres undefined)?
NOD2-RIPK2 inh: -6; TLR9-MyD88 inh: -5; MC4R barr agon: 0; MC4R antagonist: 0

How did COc1cc2c(NCCCCCO)ncnc2c(OC)c1OC do in these assays?
NOD2-RIPK2 inh: -1; TLR9-MyD88 inh: 4; MC4R barr agon: 3; MC4R antagonist: 10

What do the screens show for `Oc1cccc(C(=S)N2CCC(Cc3ccccc3)CC2)c1`?
NOD2-RIPK2 inh: -1; TLR9-MyD88 inh: -1; MC4R barr agon: 10*; MC4R antagonist: 0; MC4R barr ag: 6; MOR DOR agonist: 11

Results for COC(=O)c1ccc(N2C(c3cc(OC)cc(OC)c3)=Cc3ccc(-c4cccnc4)cc3C2CC(=O)C2CC2)cc1 (centres undefined) ?
NOD2-RIPK2 inh: -8

How did CSc1nc2nccc(-c3ccc(-c4ccccc4)cc3)n2n1 do in these assays?
NOD2-RIPK2 inh: -6; TLR9-MyD88 inh: -7; MC4R barr agon: 11*; TLR4-MyD88 BLA: 1; MC4R antagonist: 20; MC4R barr ag: 1; MOR DOR agonist: 4

How did Cc1ccc(NC(=S)NC(=O)c2ccc(-c3ccc(Cl)cc3)o2)c(O)c1 do in these assays?
NOD2-RIPK2 inh: 4; TLR9-MyD88 inh: -14; MC4R barr agon: 16*; TLR4-MyD88 BLA: 1; MC4R antagonist: 7; MC4R barr ag: 21*; MOR DOR agonist: 2

What do the screens show for `COc1ccc(NC(=O)Cc2c(SC)c3ccccc3n2Cc2ccccc2)cc1`?
NOD2-RIPK2 inh: -6; TLR9-MyD88 inh: -6; MC4R barr agon: 24*; TLR4-MyD88 BLA: -38; MC4R antagonist: 9; MC4R barr ag: 2; MOR DOR agonist: 10

Results for c1ccc(-c2nc(-c3cccs3)[nH]c2-c2ccccc2)cc1 ?
NOD2-RIPK2 inh: 4; TLR9-MyD88 inh: -1; MC4R barr agon: 9.6*; TLR4-MyD88 BLA: 0; MC4R antagonist: 7; MC4R barr ag: 3; MOR DOR agonist: 5

Results for Cc1ccc(Nc2nc(N)nc(CCl)n2)cc1 ?
NOD2-RIPK2 inh: 1; MC4R barr agon: 14*; MC4R antagonist: 9; MC4R barr ag: 17*; MOR DOR agonist: 18*

Results for O=C(CN1CCN(Cc2ccccc2Cl)CC1)N/N=C/c1ccccn1 ?
NOD2-RIPK2 inh: -2; TLR9-MyD88 inh: -3; MC4R barr agon: 1; MC4R antagonist: -3

How did COc1ccc(OC)c(-c2csc(NC(=O)c3ccc4c(c3)OCO4)n2)c1 do in these assays?
NOD2-RIPK2 inh: 12; TLR9-MyD88 inh: 11; MC4R barr agon: -1; TLR4-MyD88 BLA: 5; MC4R antagonist: -5

What do the screens show for `Cc1nc(Nc2ccc(F)cc2)nc(Nc2ccc(F)cc2)c1[N+](=O)[O-]`?
NOD2-RIPK2 inh: 0; TLR9-MyD88 inh: -8; MC4R barr agon: 13*; MC4R antagonist: 10; MC4R barr ag: 5; MOR DOR agonist: 3

Results for COc1cc(SC)ccc1C(=O)Nc1ccccc1C#N ?
NOD2-RIPK2 inh: -4; TLR9-MyD88 inh: -2; MC4R barr agon: 12*; TLR4-MyD88 BLA: -13; MC4R antagonist: -2; MC4R barr ag: 7; MOR DOR agonist: 4

How did Cc1ccc2oc(-c3cccc(N)c3)nc2c1 do in these assays?
NOD2-RIPK2 inh: -2; TLR9-MyD88 inh: 10; MC4R barr agon: -4; TLR4-MyD88 BLA: -15; MC4R antagonist: 9

Results for CC(=O)c1ccc(N2CCN(C(=O)c3cc(-c4ccncc4)nc4ccc(Cl)cc34)CC2)cc1 ?
NOD2-RIPK2 inh: 11; TLR9-MyD88 inh: -1; MC4R barr agon: 1; MC4R antagonist: -6

Results for C=CCOc1ccc(/C=C/C(=O)OCC(=O)NCC2CCCCC2)cc1 ?
NOD2-RIPK2 inh: -9; TLR9-MyD88 inh: -3; MC4R barr agon: 12*; MC4R antagonist: 0; MC4R barr ag: 1; MOR DOR agonist: 3

Results for CCC(=O)Nc1cc(-c2cc3ccccc3oc2=O)ccc1OC ?
NOD2-RIPK2 inh: 5; TLR9-MyD88 inh: 8; MC4R barr agon: -1; TLR4-MyD88 BLA: 1; MC4R antagonist: 8

Results for CCc1ccc(O)c(N=Cc2cccc(C)c2O)c1 ?
NOD2-RIPK2 inh: 5; TLR9-MyD88 inh: -6; MC4R barr agon: -1; TLR4-MyD88 BLA: 1; MC4R antagonist: 0

Results for CCc1nnc(NS(=O)(=O)c2ccc(NCc3cc(Cl)cc(Cl)c3O)cc2)s1 ?
NOD2-RIPK2 inh: 4; TLR9-MyD88 inh: -9; MC4R barr agon: -2; MC4R antagonist: 1

How did COc1ccc(/C=C2\SC(=S)N(CCC(=O)Nc3ccc(C(=O)O)cc3)C2=O)cc1 do in these assays?
NOD2-RIPK2 inh: 3; TLR9-MyD88 inh: 10; MC4R barr agon: -2; MC4R antagonist: 4

How did CCOC(=O)C1(Cc2ccc(Cl)cc2)CCN(C(=O)c2ccoc2)CC1 do in these assays?
NOD2-RIPK2 inh: -4; TLR9-MyD88 inh: -1; MC4R barr agon: -1; TLR4-MyD88 BLA: -8; MC4R antagonist: -1

How did COCCNC(=O)C1CCCN(C(=O)c2ccc(F)c(C)c2)CC1 (centres undefined) do in these assays?
NOD2-RIPK2 inh: -14; MC4R barr agon: 1; MC4R antagonist: 5

What do the screens show for `C/C(=N\NC(=S)NCc1ccccc1)c1ccccc1F`?
NOD2-RIPK2 inh: -2; TLR9-MyD88 inh: -3; MC4R barr agon: -3; TLR4-MyD88 BLA: -1; MC4R antagonist: -9

Results for CC1(Oc2ccccc2)CCN(Cc2ccc(-c3ccccn3)cc2)C1 (centres undefined) ?
NOD2-RIPK2 inh: -13; MC4R barr agon: 8; MC4R antagonist: -1

What do the screens show for `O=C(c1cccc(-c2ccc(O)cc2)c1)N1CCN(c2ccc(F)cc2)CC1`?
NOD2-RIPK2 inh: 2; TLR9-MyD88 inh: -20; MC4R barr agon: 13*; TLR4-MyD88 BLA: 4; MC4R antagonist: 9; MC4R barr ag: 4; MOR DOR agonist: 6

Bioassay records from PubChem BioAssay.
